For orientation: viability means a read-out of living cells in per cent, often relative to untreated cells. A word on the inhibition: it is the drop in the measured response relative to a control, in per cent.

A number with no mark means an inactive call. Records with an inconclusive call do not appear. Calls of active or inactive are those of the source.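 How the source made its calls, unless noted: active means RAM network inhibition above 8.4% in each of two replicates, 3 SD over the compound average; inconclusive means above 8.4% inhibition in only one replicate; inactive means 8.4% inhibition or less in each replicate.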

This note sets out measurements from PubChem BioAssay.

A short description of test [1]: S. cerevisiae growth inhibition in permissive medium (OD615), pilot counter-assay for S. cerevisiae lifespan shortening project, permissive growth control (AID 705;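 active means growth inhibition above 25% in both replicates, a cutoff set 3 SD above the mean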). The note with it: OD615, 24 h, at 10 µM, stronger effect = higher value. In outline:
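System: engineered DeaD yeast; Medium: permissive raffinose/galactose medium; Compound dosing: 10 µM single dose, 0.25% DMSO; Incubation: 4 h cell pre-growth, 24 h exposure at 30 °C; Technique: OD at 615 nm; Evaluation: growth inhibition from lowered OD615 after 24 h.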

The nature of test [2]: S. cerevisiae growth inhibition in restrictive medium, OD615, pilot screen, restrictive growth control, yeast lifespan reduction project (AID 706;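 active means growth inhibition above a set limit, 3 SD over mean compound inhibition, in both replicates, cut at about 43% in these data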;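 further: modified DeaD lifespan yeast strain shifted to restrictive glucose medium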). Conditions: OD615, 48 h, at 10 µM, stronger effect = higher value. In outline: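 Material: modified S. cerevisiae; buffer or medium: CSMM-D glucose medium; doses: one concentration, 10 µM final, 0.25% DMSO; incubation: 48 h compound exposure at 30 °C; detection: optical density at 615 nm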

Test [3] in a line: doxorubicin toxicity protection in MRP-1 cells – H69AR cells, CellTiter-Glo, duplicate, MRP-1 activator project, pilot screen (AID 807;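 active means viability increase at or above a cutoff of the median across tested compounds plus 3 SD, cut at about 8.5% in these data, passing the limit was not always enough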;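 further: compound pretreatment 18-22 h then 72 h combined with doxorubicin; 0% = doxorubicin alone and 100% = vehicle without doxorubicin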). The note with it: H69AR viability with doxorubicin, CellTiter-Glo luminescence; at 10 µM; stronger effect = higher value. (In general: Cellular ATP, detected with luciferase, serves as a proxy for viable cell number.)
Test [4] is described as follows: viability of HCT116 without oncogenic beta-catenin – human colon tumor cells, pilot screen (AID 823;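 active means cell viability at or below a set limit in both duplicate runs, the limit being the all-compound median minus 4 SD, cut at about 23% in these data, passing the limit was not always enough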;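 further: 0% = wells killed by 20 µM Hyamine and 100% = untreated DMSO cell wells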). Conditions: HCT116 beta-catenin knockout viability, CellTiter-Glo, 60 h; at 10 µM; stronger effect = lower value.
The nature of test [5]: RAM pathway blockade in budding yeast – dse1pr::URA3 reporter, 5-FOA selection, pilot screen (AID 869;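 active means inhibition over a set limit, the all-compound mean plus 3 SD, in both replicate runs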;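 further: 0% = DMSO wells with no growth and 100% = 10 µM 1-NA-PP1 with full growth; RAM network block rescues cells from 5-FOA so hits raise OD615 growth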). The note with it: S. cerevisiae dse1pr::URA3 5-FOA growth, OD615, 2 d; at 10 µM; stronger effect = higher value; strain carries analog-sensitive mutant Cbk1 kinase.
A short description of test [6]: RAM signaling pathway blockade in yeast – S. cerevisiae, Pdr1DBD-CYC8 efflux-inhibited sensitized strain, primary screen (AID 1298).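 Further: 0% = DMSO untreated cells without growth and 100% = 10 µM 1-NA-PP1 full growth; higher means more yeast growth rescued from 5-FOA killing.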 The note with it: S. cerevisiae cbk1-as DSE1-URA3 strain, 5-FOA growth OD615, 2 d; at 50 µM; stronger effect = higher value.

As to `CCn1cc(C(=O)NCc2cccnc2)c2cc(OC)c(OC)cc2c1=O`, the growth inhibition in test [1] is -18.3%; in test [2] it was -10%. Moreover, the viability increase in test [3] is -2.26%. The viability in test [4] is 95.7%. The inhibition in test [5] was 1.67%. Further, in test [6], the RAM network inhibition is 7.22%.
Regarding `O=C(Nc1nnc(-c2ccc3c(c2)CCCC3)o1)c1ccccc1Cl`, the growth inhibition is -7.88% in test [1] and 18.4% in test [2]. The viability increase in test [3] is -4.31%. The viability in test [4] was 34.6%. Besides, the inhibition in test [5] was 2.51%. The RAM network inhibition in test [6] was 4.48%.
Regarding `O=C(Cn1c(=O)sc2ccccc21)Nc1ccc2c(c1)OCCO2`, the growth inhibition in test [1] is -22.9%; in test [2], -7.4%. In addition, the viability increase in test [3] is -4.54%. In addition, the viability in test [4] was 93.9%. For the same molecule, in test [5], the inhibition was 1.6%. The RAM network inhibition in test [6] is 6.6%.
Turning to `CCC(=O)Nc1cc(C)c(NC(=O)c2ccco2)cn1`, the growth inhibition in test [1] was -18.1%; in test [2], -13.9%. Besides, in test [3], the viability increase was 0.56%. In test [4], the viability is 98.5%. In test [5], the inhibition was 1.52%. Also, the RAM network inhibition in test [6] is 4.21%.
`O=C(CSc1oc(-c2ccc(F)cc2)nc1S(=O)(=O)c1ccccc1)NCC1CCCO1` (stereo not drawn): the growth inhibition in test [1] was -15.8%; in test [2] it was 4.17%. The viability increase in test [3] is -5.58%. Besides, the viability in test [4] was 90.8%. Further, in test [5], the inhibition is 2.46%. Besides, the RAM network inhibition in test [6] was 6.86%.
On to `C=C(C)Cn1c(CCNC(=O)CCC)nc2ccccc21`, for which the growth inhibition in test [1] is -9.26%; in test [2] it was -10.3%. The viability increase in test [3] was -0.98%. The viability in test [4] was 99.1%. Moreover, the inhibition in test [5] was 1.54%. Besides, the RAM network inhibition in test [6] is 2.19%.
Consider `COc1ccc(C(=O)OCCN2C(=O)c3ccccc3C2=O)cc1OC`, for which the growth inhibition in test [1] was 6.76%; in test [2] it was 3.49%. Moreover, the viability increase in test [3] was -1.79%. Moreover, the viability in test [4] is 117%. Further, the inhibition in test [5] is 0.34%. In addition, in test [6], the RAM network inhibition is 0.93%.
As for `CCC(=O)N1CCc2cc(Br)cc(S(=O)(=O)N3CCN(c4ccccn4)CC3)c21`, the growth inhibition is -6.54% in test [1] and -9.5% in test [2]. The viability increase in test [3] was -2.05%. For the same molecule, the viability in test [4] is 101%. For the same molecule, the inhibition in test [5] was 0.44%. Also, in test [6], the RAM network inhibition is 9.66%.
For the molecule `Cc1ccc(Cc2cnc(N)s2)o1`, the growth inhibition is -11.3% in test [1] and 10.1% in test [2]. For the same molecule, the viability increase in test [3] was -5.06%. In addition, in test [4], the viability is 75.9%. For the same molecule, the inhibition in test [5] was 2.06%. In addition, the RAM network inhibition in test [6] is 5.71%.
Turning to `O=C(CCS(=O)(=O)c1ccccc1)Nc1nc2c(s1)COc1ccccc1-2`, the figures for the growth inhibition in test [1] and in test [2] were -11.8% and -10.9%, respectively. Also, the viability increase in test [3] was -8.46%. Besides, the viability in test [4] was 5.88% (active). Further, the inhibition in test [5] was 1.32%. In addition, the RAM network inhibition in test [6] is 3.55%.
Regarding `Cc1ccc(Cl)cc1N1CCN(S(=O)(=O)c2cccc(S(=O)(=O)N3CCCC3)c2)CC1`, the growth inhibition in test [1] was -4.5%; in test [2] it was 12%. In addition, the viability increase in test [3] was 0.04%. The viability in test [4] is 83.5%. Moreover, the inhibition in test [5] was 2.14%. In addition, in test [6], the RAM network inhibition is 6.44%.
`C=C(C)Cn1c(CCNC(=O)C(C)(C)C)nc2ccccc21`: the growth inhibition in test [1] is -12.7%; in test [2], 6.9%. Besides, in test [3], the viability increase was 0.45%. The viability in test [4] is 100%. For the same molecule, in test [5], the inhibition was 2.33%. In test [6], the RAM network inhibition is 1.51%.
For the molecule `COc1ccc(C2C3=C(CC(C)(C)CC3=O)Nc3n[nH]c(C)c32)cc1` (stereo not drawn), the growth inhibition was -9.23% in test [1] and -7.11% in test [2]. Further, the viability increase in test [3] is -4.1%. Further, the viability in test [4] was 93%. The inhibition in test [5] was 1.51%. The RAM network inhibition in test [6] was 3.28%.
As to `CCO/C=N/c1c(C#N)c(CC#N)nn1-c1ccccc1`, the growth inhibition was -13.5% in test [1] and 2.31% in test [2]. In addition, the viability increase in test [3] was -1.36%. Moreover, in test [4], the viability was 94.6%. In addition, the inhibition in test [5] is 2.31%. Further, in test [6], the RAM network inhibition was 1.41%.
Consider `O=C(CCn1c(=O)[nH]c2ccsc2c1=O)N1CCc2ccccc2C1`, for which the growth inhibition in test [1] was -13.3%; in test [2], -4.91%. Also, the viability increase in test [3] is -0.54%. Moreover, the viability in test [4] was 97.7%. Besides, the inhibition in test [5] was 2.71%. Moreover, the RAM network inhibition in test [6] is 8.73%.
Take `CCC1SC2=NC(C)=C(C(=O)OC)C(c3ccc(C(=O)OC)cc3)N2C1=O` (stereo not drawn): the values for the growth inhibition in test [1] and in test [2] were 6.67% and 35.7%, respectively. Moreover, the viability increase in test [3] is 3.25%. Besides, in test [4], the viability is 101%. Further, the inhibition in test [5] is 1.47%. In test [6], the RAM network inhibition is 9.87%.
As for `COc1ccc(N2CCN(CCCNC(=O)CCCn3c(=O)[nH]c4ccsc4c3=O)CC2)cc1`, the values for the growth inhibition in test [1] and in test [2] were -10.8% and -8.79%, respectively. In test [3], the viability increase was -1.23%. Also, the viability in test [4] is 94%. In test [5], the inhibition was 2.75%. Further, in test [6], the RAM network inhibition is 9.35%.
Take `C(=N\n1cnnc1)/c1ccc(N2CCOCC2)s1`: the growth inhibition was -13.4% in test [1] and -3.46% in test [2]. Further, in test [3], the viability increase was -1.47%. The viability in test [4] is 89.8%. Also, the inhibition in test [5] was 4.36%. Besides, in test [6], the RAM network inhibition was 8.67%.
